Screening data: PubChem BioAssay, Johns Hopkins Ion Channel Center
KCNQ1 pot: potentiates or activates the human KCNQ1 potassium channel. P51787. CHO-K1 KCNQ1, thallium flux FluxOR fluorescence; stronger effect = higher value. B-score at 10 µM. actives 0.35% (n = 310,000). AID 2648;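 active = fluorescence ratio B-score, a plate-corrected score, at least three library SD, with initial intensity B-score within 5 SD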
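Test system: CHO-K1 cells stably expressing KCNQ1 / Medium: assay buffer / Also added: depolarizing K+/Tl+ stimulus, K2SO4 and Tl2SO4 each 12.5 mM in 5x stock / Incubation: 90 min dye loading and 20 min compound exposure, both at room temperature / Signal: thallium influx via FluxOR fluorescence, kinetic imaging / Evaluation: B score of baseline-normalized fluorescence ratio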
hERG protect: hERG (human) protection from proarrhythmic block | actives 0.51% (n = 310,000) | Q12809 | activation (rescue from dofetilide block), less the hit threshold, % at 10 µM | CHO-hERG, FluxOR thallium flux, dofetilide IC70 present | AID 1511;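 active = activation above the mean of controls blocked by dofetilide plus 5 SD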;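 note: thallium influx through hERG after potassium depolarization seen as dye fluorescence rise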
KCNQ1 inh: inhibitors of human KCNQ1 potassium channel | P51787 | CHO-K1 KCNQ1, FluxOR thallium flux fluorescence; stronger effect = higher value | B-score at 10 µM | actives 1.3% (n = 310,000);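 active = compounds whose thallium flux B-score, printed positive for inhibition, exceeds three library SD while starting fluorescence stays within three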;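 note: channel opened by potassium depolarization with thallium stimulus after 20 min compound exposure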
Kir21 block: inhibitors of mouse Kir2.1 inward-rectifier potassium channel | P35561 | B-score at 10 µM | HEK293-Kir2.1, FluxOR thallium flux fluorescence; stronger effect = lower value | actives 0.85% (n = 310,000);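 active = fluorescence ratio B-score at or below minus 3 SD of library scores, with starting-brightness B-score within 2 SD, cut at about -4.2 in these data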;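 note: channel flux triggered by added potassium and thallium sulfate stimulus; B-score of peak minus minimum fluorescence over baseline after thallium stimulus; more negative B-score means stronger Kir2.1 block with less thallium influx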
KCNK3 block: human KCNK3 channel inhibition, primary screen | O14649 | CHO-KCNK3 thallium flux, FluxOR fluorescence; stronger effect = lower value | B-score at 10 µM | actives 0.84% (n = 340,000) | AID 602410;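 active = B-score under library mean minus 4 SD, starting fluorescence ratio at most library mean plus 5 SD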;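 note: more negative B-score means stronger inhibition of thallium flux through KCNK3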
Target sequence (O14649 whole entry, looked up): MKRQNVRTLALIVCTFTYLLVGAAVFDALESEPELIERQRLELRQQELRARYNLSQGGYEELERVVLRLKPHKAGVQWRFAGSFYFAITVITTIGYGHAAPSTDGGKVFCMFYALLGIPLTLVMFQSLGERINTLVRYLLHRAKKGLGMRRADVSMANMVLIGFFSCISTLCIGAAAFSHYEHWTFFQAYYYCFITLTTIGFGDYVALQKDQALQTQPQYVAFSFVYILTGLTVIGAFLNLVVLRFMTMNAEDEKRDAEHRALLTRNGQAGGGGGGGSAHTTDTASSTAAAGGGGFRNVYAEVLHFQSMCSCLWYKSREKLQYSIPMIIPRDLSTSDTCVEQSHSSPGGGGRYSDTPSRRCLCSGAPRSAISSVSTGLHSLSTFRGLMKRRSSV
KCNK9 block: inhibitors of human KCNK9 two-pore domain potassium channel | AID 488922 | HEK293 KCNK9, FluxOR thallium flux fluorescence; stronger effect = lower value | Q9NPC2 | B-score at 10 µM | actives 1.2% (n = 310,000);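 active = ratio B-score over 3 SD below the library mean, with starting fluorescence within 5 SD of its mean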;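 note: negative B-score means less thallium flux so channel inhibition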
Target sequence (Q9NPC2 whole entry, looked up, the tested form may be a part): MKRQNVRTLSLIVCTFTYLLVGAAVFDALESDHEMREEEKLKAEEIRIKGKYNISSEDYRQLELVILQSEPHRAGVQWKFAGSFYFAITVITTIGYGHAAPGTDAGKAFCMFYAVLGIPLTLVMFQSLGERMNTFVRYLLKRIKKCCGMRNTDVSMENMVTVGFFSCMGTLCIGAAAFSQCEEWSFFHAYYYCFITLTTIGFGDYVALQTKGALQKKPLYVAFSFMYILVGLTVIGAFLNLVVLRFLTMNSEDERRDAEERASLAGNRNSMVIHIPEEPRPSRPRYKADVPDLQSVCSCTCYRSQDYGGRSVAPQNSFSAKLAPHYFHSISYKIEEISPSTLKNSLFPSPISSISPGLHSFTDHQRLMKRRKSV
KCNK3 confirm: human KCNK3 channel inhibition, confirmation assay; shares compounds with KCNK3 block; ratio percent of control, % at 10 µM; actives 99% (n = 2,400); CHO-KCNK3 thallium flux, FluxOR fluorescence; 0% buffer, 100% carvedilol maximal block;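 active = ratio percent of control, averaged over triplicates, above buffer control mean plus 5 SD, cut at about 64% in these data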;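 note: ratio is the fluorescence rise from min to max over baseline after thallium stimulus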
KCNK3 noninduced: activity in cells without induced KCNK3 expression; thallium flux ratio (lower = more inhibition) at 10 µM; non-induced KCNK3 parental cells, FluxOR thallium flux; stronger effect = lower value; shares compounds with KCNK3 block; AID 651747; actives 40% (n = 2,400);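 active = thallium flux ratio, averaged over three wells, more than 5 SD below the buffer control mean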;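 note: host cells are CHO cells without KCNK3 induction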
Of the large screens only hits and unclear results are named; the others gave an inactive call (follow-up assays come after a bar, where shown). In the library only some 3.7% were active in any assay of this set; here they are far more common.

CCOC(=O)N1CCC(N2Cc3cccc(C(=O)Nc4cc(F)ccc4F)c3C2=O)CC1	none
CCOC(=O)c1cnc2ccc(OC)cc2c1Nc1ccc2c(c1)OCCO2	KCNK3 block -12.2 | KCNK3 confirm 135.0 | KCNK3 noninduced 0.156
O=C(NCc1nc2ccccc2[nH]1)C1=C[C@H](c2coc3ccccc3c2=O)C[C@H](OCCCCO)O1	none
COC(=O)C1=C(C)N(C)C(C)=C(C(=O)OC)C1c1ccc(F)c(Br)c1	KCNK3 block -9.12 | KCNK3 confirm 109.7 | KCNK3 noninduced inactive
CCOc1ccc(CN(C)C(C)C(=O)NCc2ccccc2)cc1 (centres undefined)	none
Cc1noc(C)c1NC(=O)Nc1ccc2c(c1)C(=O)N([C@H](C)CO)C[C@H](C)[C@@H](CN(C)S(=O)(=O)c1ccccc1)O2	none (no result: KCNQ1 pot, hERG protect, KCNQ1 inh, Kir21 block, KCNK9 block)
N#CCC(=O)Nc1ccc(C(=O)OCC(=O)N=c2sccn2Cc2ccccc2Cl)cc1	KCNK3 block -10.7 | KCNK3 confirm 92.0 | KCNK3 noninduced inactive
Cn1nnnc1Sc1ncnc2scc(-c3ccc(-c4ccccc4)cc3)c12	none (no result: KCNQ1 pot, hERG protect, KCNQ1 inh, Kir21 block, KCNK9 block)
CCCC(=O)Nc1ccc(-c2csc(N/N=C\c3ccncc3)n2)cc1	KCNK3 block -8.8 | KCNK3 confirm 106.7 | KCNK3 noninduced 0.155
Cc1cccc(C(CC(=O)NCc2ccco2)c2ccccc2)c1O (centres undefined)	KCNK3 block -9.03 | KCNK3 confirm 110.3 | KCNK3 noninduced inactive
CC(Sc1nnc2n1CCCCC2)C(=O)Nc1ccc(S(N)(=O)=O)cc1 (centres undefined)	none (no result: KCNQ1 pot, hERG protect, KCNQ1 inh, Kir21 block, KCNK9 block)
N#Cc1nc(-c2ccccc2)oc1NCc1ccco1	none
COc1ccccc1NC(=O)C(C)OC(=O)CSCC(=O)Nc1cc(C)on1 (centres undefined)	none (no result: KCNQ1 pot, hERG protect, KCNQ1 inh, Kir21 block, KCNK9 block)
Cc1ccc(-c2nc(Nc3ccc(O)cc3)c3ccccc3n2)cc1	none
O=C1CC2(CCCCC2)Oc2ccc(F)cc21	none
COc1cccc2cc(C(C)N(CCCN3CCOCC3)C(=S)Nc3ccc(C)c(C)c3)oc12 (centres undefined)	KCNK3 block -9.26 | KCNK3 confirm 89.0 | KCNK3 noninduced inactive
CC(=O)c1cccc(N(CC(=O)Nc2ccc(S(=O)(=O)N3CCCC3)cc2)S(C)(=O)=O)c1	KCNK3 block -9.55 | KCNK3 confirm inactive | KCNK3 noninduced inactive
CCCC(C)Sc1nc2c([nH]1)c(=S)n(C)c(=O)n2C (centres undefined)	none (no result: KCNQ1 pot, hERG protect, KCNQ1 inh, Kir21 block, KCNK9 block)
Cc1ccsc1CN(C)C(=O)c1ccc(Oc2ccccc2)cc1	KCNK3 block -9.9, KCNK9 block -7.5 | KCNK3 confirm 113 | KCNK3 noninduced inactive
CC(=O)Nc1ccc(-c2csc(NC(=O)C3CSC4(C)CCC(=O)N34)n2)cc1 (centres undefined)	none
Cc1ccc(-c2nc(NC(=O)c3cc(C(C)(C)C)nn3C)sc2C)cc1Cl	KCNQ1 inh 10, KCNK3 block -9.19 | KCNK3 confirm 96.3 | KCNK3 noninduced 0.143
COCCN(CCOC)S(=O)(=O)c1ccc(C(=O)Nc2ccc(S(=O)(=O)Nc3nccc(C)n3)cc2)cc1	KCNK3 block -8.94 | KCNK3 confirm 70.3 | KCNK3 noninduced inactive
COc1cc(-c2cc(C(=O)Nc3ccccc3N3CCOCC3)c3ccccc3n2)cc(OC)c1OC	KCNQ1 inh 6, KCNK3 block -9 | KCNK3 confirm 102 | KCNK3 noninduced 0.16
COc1ccc(CCNc2ncnc3c2oc2ccccc23)cc1OC	none
COc1ccc(N=Cc2c(O)c3ccccc3n2C(C)=O)cc1	KCNK3 block -12.9 | KCNK3 confirm 142.7 | KCNK3 noninduced 0.0977
O=C(Nc1cccc(-n2cnnn2)c1)C1CCCN(Cc2cccc(C(F)(F)F)c2)C1 (centres undefined)	none
Cc1ccc(-c2cc(-c3ccc(F)cc3)c(C#N)c(N)n2)o1	none
CN(C)S(=O)(=O)NCC1CCCN(Cc2cc3ccccc3s2)C1 (centres undefined)	none
Cc1ccc2c(Cl)cc(Cl)c(OCC(=O)Nc3cc(S(=O)(=O)N(C)C)ccc3C)c2n1	KCNK3 block -9.1 | KCNK3 confirm 90.3 | KCNK3 noninduced 0.155
COc1ccc(Cn2nnnc2C(CC(C)C)N2CCN(c3ccccc3)CC2)cc1 (centres undefined)	KCNK3 block -9 | KCNK3 confirm 100 | KCNK3 noninduced inactive
Cc1cc(N2C3CCC2CC(O)(c2ccc(F)cc2)C3)nc(-c2ccccc2)n1 (centres undefined)	KCNK3 block -10 | KCNK3 confirm 101 | KCNK3 noninduced 0.15
CCNC(=O)c1cccc(NC(=O)CN2C(=O)NC3(CCCCC3)C2=O)c1	none (no result: KCNQ1 pot, hERG protect, KCNQ1 inh, Kir21 block, KCNK9 block)
CCc1nc(Nc2ccccc2OC)c2oc3ccccc3c2n1	KCNK3 block -9.16 | KCNK3 confirm 116.3 | KCNK3 noninduced 0.145
CC(=O)N1c2ccc(S(=O)(=O)N3CCCCC3)cc2CC1C(=O)Nc1cccc(C)c1 (centres undefined)	KCNK3 block -11 | KCNK3 confirm 95 | KCNK3 noninduced inactive
CCCN1C(=O)C2(C(C(=O)c3ccc(C)o3)=C(O)C(=O)N2CCCOC)c2ccccc21 (centres undefined)	none
COCCN(CCOC)c1nc(-c2ccc(C)cc2)nc2ccccc12	KCNK3 block -12.4 | KCNK3 confirm 86.3 | KCNK3 noninduced 0.131
O=C(/C=C/c1ccc(O)c(O)c1)OCCc1ccccc1	KCNK3 block -12.3 | KCNK3 confirm 84.0 | KCNK3 noninduced 0.141
CS(=O)(=O)c1ccc(NC(=O)c2cccc(S(=O)(=O)N3CCN(Cc4ccccc4)CC3)c2)cc1	none
CN(Cc1ccccc1)C(=O)c1ccc(NC(=O)Cc2cccc(NC(=O)C3CCN(C(=O)C4CCCC4)CC3)c2)cc1	none (no result: KCNQ1 pot, hERG protect, KCNQ1 inh, Kir21 block, KCNK9 block)
COc1ccc(C(=O)C(c2ccccc2)N2CCOCC2)cc1 (centres undefined)	none
COc1ccc(C2CC(=O)C=C(NCCC(C)C)C2)cc1 (centres undefined)	KCNK3 block -22.2 | KCNK3 confirm 111.3 | KCNK3 noninduced inactive
O=C(Nc1ccccc1O)N1c2ccccc2Sc2ccccc21	KCNK3 block -10 | KCNK3 confirm 103 | KCNK3 noninduced inactive
COc1ccc(Cl)cc1S(=O)(=O)N1CCC(C(=O)NC2CCCC2)CC1	none
CCCCc1nc2ccccc2c(C(=O)O)c1C	none
CSc1ccccc1C(=O)NC1CCSc2ccccc21 (centres undefined)	none
CCOc1ccccc1OCCCOc1ccc([N+](=O)[O-])cc1Cl	KCNK3 block -9.8 | KCNK3 confirm 110 | KCNK3 noninduced inactive
O=C(N/N=C/c1cccnc1)c1ccccc1Br	none
